In ChEMBL document CHEMBL1134289, “5-(Tryptophyl)amino-1,3-dioxoperhydropyrido[1,2-c]pyrimidine-based potent and selective CCK(1) receptor antagonists: structure-activity relationship studies on the central 1,3-dioxoperhydropyrido[1,2-c]pyrimidine scaffold” (J Med Chem, 2001):

These molecules were tested against T1, Gastrin/cholecystokinin type B receptor (Rattus norvegicus, UniProt P30553) (assay: Inhibition of [3H]pCCK-8 binding to cholecystokinin type B receptor of rat cerebral cortex).
T1 sequence (P30553 whole entry): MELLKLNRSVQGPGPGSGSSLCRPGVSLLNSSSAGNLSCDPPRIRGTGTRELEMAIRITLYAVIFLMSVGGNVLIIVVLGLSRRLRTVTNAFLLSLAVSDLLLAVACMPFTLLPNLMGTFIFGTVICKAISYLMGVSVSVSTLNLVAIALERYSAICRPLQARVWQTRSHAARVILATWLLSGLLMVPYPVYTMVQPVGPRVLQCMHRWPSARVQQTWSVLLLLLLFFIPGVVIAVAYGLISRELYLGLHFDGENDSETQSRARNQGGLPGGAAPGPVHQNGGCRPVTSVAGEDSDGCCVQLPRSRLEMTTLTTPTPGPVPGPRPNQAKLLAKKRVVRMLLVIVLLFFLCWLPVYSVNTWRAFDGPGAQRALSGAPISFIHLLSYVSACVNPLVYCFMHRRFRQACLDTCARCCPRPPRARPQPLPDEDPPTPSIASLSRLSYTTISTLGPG
Assay type: tissue-based
In the case of `CC(C)(C)OC(=O)N[C@@H](Cc1c[nH]c2ccccc12)C(=O)N[C@@H]1CCCN2CN(Cc3ccccc3)C(=O)C[C@@H]12`, the IC50 is reported as > 10000 nM.
`CC(C)(C)OC(=O)N[C@@H](Cc1c[nH]c2ccccc12)C(=O)N[C@H]1CCCN2C(=S)N(Cc3ccccc3)C(=O)C[C@H]12` was tested, and the IC50 was > 10000 nM.
In the case of `CC(C)(C)OC(=O)N[C@@H](Cc1c[nH]c2ccccc12)C(=O)N[C@H]1CCCN2C(=S)N(Cc3ccccc3)C(=S)C[C@H]12`, the IC50 is reported as > 10000 nM.
In the case of `CC(C)(C)OC(=O)N[C@@H](Cc1c[nH]c2ccccc12)C(=O)N[C@@H]1CCCN2C(=O)N(Cc3ccccc3)CC[C@@H]12`, the IC50 is reported as > 10000 nM.
For `CC(C)(C)OC(=O)N[C@@H](Cc1c[nH]c2ccccc12)C(=O)N[C@@H]1CCCN2C(=O)N(Cc3ccccc3)C(=S)C[C@@H]12`, the IC50 was > 10000 nM.
For `CC(C)(C)OC(=O)N[C@@H](Cc1c[nH]c2ccccc12)C(=O)N[C@@H]1CCCN2CN(Cc3ccccc3)CC[C@@H]12`, the IC50 was > 10000 nM.
For `CC(C)(C)OC(=O)N[C@@H](Cc1c[nH]c2ccccc12)C(=O)N[C@@H]1CCCN2C(=S)N(Cc3ccccc3)C(=S)C[C@@H]12`, the IC50 was > 10000 nM.
For `CC(C)(C)OC(=O)N[C@@H](Cc1c[nH]c2ccccc12)C(=O)N[C@H]1CCCN2C(=O)N(Cc3ccccc3)C(=S)C[C@H]12`, the IC50 was > 10000 nM.
In the case of `CO[C@@H]1C[C@H]2[C@H](NC(=O)[C@H](Cc3c[nH]c4ccccc34)NC(=O)OC(C)(C)C)CCCN2C(=O)N1Cc1ccccc1`, the IC50 is reported as > 10000 nM.
With `CC(C)(C)OC(=O)N[C@@H](Cc1c[nH]c2ccccc12)C(=O)N[C@@H]1CCCN2C(=S)N(Cc3ccccc3)C(=O)C[C@@H]12` the IC50 was > 10000 nM.
With `CC(C)(C)OC(=O)N[C@@H](Cc1c[nH]c2ccccc12)C(=O)N[C@H]1CCCN2CN(Cc3ccccc3)C(=O)C[C@H]12` the IC50 was > 10000 nM.

Species: Rattus norvegicus
Assay: Inhibition of amylase release stimulated by CCK-8 (0.1 nM) in dispersed rat pancreatic acini
Assay type: functional
Summary of the method: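 Acini prepared by collagenase digestion (two 6-min incubations, 37 °C) in HEPES buffer pH 7.4, then suspended in buffer with theophylline, SBTI and BSA. Incubated 30 min at 37 °C under O2 with shaking, CCK-8 0.1 nM plus increasing compound levels. Released amylase taken as percent of acinar content; inhibition computed relative to vehicle and CCK-8 alone. Three to six experiments, in duplicate.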
In the case of `CC(C)(C)OC(=O)N[C@@H](Cc1c[nH]c2ccccc12)C(=O)N[C@H]1CCCN2C(=O)N(Cc3ccccc3)C(=O)C[C@H]12`, the IC50 is reported as 77 nM.
Work on `CC(C)(C)OC(=O)N[C@@H](Cc1c[nH]c2ccccc12)C(=O)N[C@@H]1CCCN2C(=O)N(Cc3ccccc3)C(=O)C[C@@H]12` [IQM-95333] yielded an IC50 of 0.64 nM.
For `CC(C)(C)OC(=O)N[C@@H](Cc1c[nH]c2ccccc12)C(=O)N[C@@H]1CCCN2C(=O)N(Cc3ccccc3)C(=S)C[C@@H]12`, the IC50 was 4.3 nM.
In the case of `CC(C)(C)OC(=O)N[C@@H](Cc1c[nH]c2ccccc12)C(=O)N[C@@H]1CCCN2C(=S)N(Cc3ccccc3)C(=S)C[C@@H]12`, the IC50 is reported as 62 nM.
`CC(C)(C)OC(=O)N[C@@H](Cc1c[nH]c2ccccc12)C(=O)N[C@H]1CCCN2C(=O)N(Cc3ccccc3)C(=S)C[C@H]12` showed an IC50 of 23 nM.
With `CC(C)(C)OC(=O)N[C@@H](Cc1c[nH]c2ccccc12)C(=O)N[C@@H]1CCCN2C(=S)N(Cc3ccccc3)C(=O)C[C@@H]12` the IC50 was 33 nM.

Each molecule was assayed against T1, Gastrin/cholecystokinin type B receptor (assay: Inhibition of [3H]pCCK-8 specific binding to cholecystokinin type B receptor in rat cerebral cortex).
Assay type: tissue-based
Summary of the method: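 Rat cerebral cortex homogenized in 50 mM Tris-HCl pH 7.4 with 5 mM MgCl2, centrifuged twice at 100000g, 4 °C. Membranes (0.45 mg protein/tube) incubated with 1 nM [3H]pCCK-8 and bacitracin 0.2 mg/mL, 60 min, 25 °C. Nonspecific binding defined by 1 µM CCK-8. Seven test concentrations in triplicate; at least three experiments.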
With `CC(C)(C)OC(=O)N[C@@H](Cc1c[nH]c2ccccc12)C(=O)N[C@@H]1CCCN2C(=O)N(Cc3ccccc3)C(=O)C[C@@H]12` [IQM-95333] the IC50 was > 10000 nM.

The molecules below were run against T2, Cholecystokinin receptor type A (Rattus norvegicus, UniProt P30551) (assay: Inhibition of [3H]pCCK-8 binding to cholecystokinin type A receptor of rat pancreas).
T2 sequence (P30551 whole entry): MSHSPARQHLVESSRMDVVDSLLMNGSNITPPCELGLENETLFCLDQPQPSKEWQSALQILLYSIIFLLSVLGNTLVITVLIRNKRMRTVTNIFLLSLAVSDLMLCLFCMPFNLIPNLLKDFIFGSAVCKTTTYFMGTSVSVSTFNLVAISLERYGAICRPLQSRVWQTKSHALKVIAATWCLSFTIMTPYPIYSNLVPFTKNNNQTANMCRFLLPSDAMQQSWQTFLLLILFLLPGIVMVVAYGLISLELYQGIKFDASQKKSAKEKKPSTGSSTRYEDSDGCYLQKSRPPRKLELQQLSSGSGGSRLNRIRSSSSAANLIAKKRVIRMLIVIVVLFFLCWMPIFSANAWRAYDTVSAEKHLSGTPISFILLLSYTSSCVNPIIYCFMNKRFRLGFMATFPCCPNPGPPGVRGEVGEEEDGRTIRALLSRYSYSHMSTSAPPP
Summary of the method: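 Rat pancreas homogenized in Pipes-HCl pH 6.5 with 30 mM MgCl2, centrifuged twice at 50000g, 4 °C. Membranes (0.2 mg protein/tube) incubated with 0.5 nM [3H]pCCK-8 plus bacitracin and SBTI (0.2 mg/mL each), 120 min, 25 °C. Seven test concentrations in triplicate; mean of at least three experiments.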
For `CC(C)(C)OC(=O)N[C@@H](Cc1c[nH]c2ccccc12)C(=O)N[C@@H]1CCCN2CN(Cc3ccccc3)C(=O)C[C@@H]12`, the IC50 was > 1000 nM.
`CC(C)(C)OC(=O)N[C@@H](Cc1c[nH]c2ccccc12)C(=O)N[C@H]1CCCN2C(=S)N(Cc3ccccc3)C(=O)C[C@H]12` was tested, and the IC50 was 825 nM.
Work on `CC(C)(C)OC(=O)N[C@@H](Cc1c[nH]c2ccccc12)C(=O)N[C@H]1CCCN2C(=S)N(Cc3ccccc3)C(=S)C[C@H]12` yielded an IC50 of 900 nM.
With `CC(C)(C)OC(=O)N[C@@H](Cc1c[nH]c2ccccc12)C(=O)N[C@@H]1CCCN2C(=O)N(Cc3ccccc3)CC[C@@H]12` the IC50 was > 1000 nM.
`CC(C)(C)OC(=O)N[C@@H](Cc1c[nH]c2ccccc12)C(=O)N[C@@H]1CCCN2C(=O)N(Cc3ccccc3)C(=S)C[C@@H]12` was tested, and the IC50 was 2.83 nM.
For `CC(C)(C)OC(=O)N[C@@H](Cc1c[nH]c2ccccc12)C(=O)N[C@@H]1CCCN2CN(Cc3ccccc3)CC[C@@H]12`, the IC50 was > 1000 nM.
For `CC(C)(C)OC(=O)N[C@@H](Cc1c[nH]c2ccccc12)C(=O)N[C@@H]1CCCN2C(=S)N(Cc3ccccc3)C(=S)C[C@@H]12`, the IC50 was 1.34 nM.
Molecule `CO[C@@H]1C[C@H]2[C@H](NC(=O)[C@H](Cc3c[nH]c4ccccc34)NC(=O)OC(C)(C)C)CCCN2C(=O)N1Cc1ccccc1` has an IC50 of 370 nM.
`CC(C)(C)OC(=O)N[C@@H](Cc1c[nH]c2ccccc12)C(=O)N[C@@H]1CCCN2C(=S)N(Cc3ccccc3)C(=O)C[C@@H]12` showed an IC50 of 0.09 nM.
In the case of `CC(C)(C)OC(=O)N[C@@H](Cc1c[nH]c2ccccc12)C(=O)N[C@H]1CCCN2CN(Cc3ccccc3)C(=O)C[C@H]12`, the IC50 is reported as > 1000 nM.
